ChEMBL document CHEMBL3286275, “Identification of 1-{2-[4-chloro-1'-(2,2-dimethylpropyl)-7-hydroxy-1,2-dihydrospiro[indole-3,4'-piperidine]-1-yl]phenyl}-3-{5-chloro-[1,3]thiazolo[5,4-b]pyridin-2-yl}urea, a potent, efficacious and orally bioavailable P2Y(1) antagonist as an antiplatelet agent” (Bioorg Med Chem Lett, 2014)
≈ marks a conversion by molar mass, not a printed value.

Tests used:
[1] = tested on: Liver microsome; assay: Metabolic stability in rat liver microsomes assessed as compound remaining; assay type: ADME
How it was run: (§1)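 Liver microsome stability: percent of compound remaining after incubation with […] (3 µM microsomes in some cases).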

[2] = tested on: Liver microsome; assay: Metabolic stability in human liver microsomes assessed as compound remaining; assay type: ADME; how it was run: as §1
[3] = tested on: Platelet; assay: Inhibition of ADP-induced platelet aggregation in platelet-rich human plasma; assay type: functional
How it was run: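 Human platelet-rich plasma; aggregation triggered by 10 µM ADP; IC50 determined.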

[4] = target: T1, P2Y purinoceptor 1 (Homo sapiens, UniProt P47900); assay: Antagonist activity at P2Y1 receptor in human platelets by FLIPR assay in presence of 2-methylthio-ADP
T1 sequence (P47900 whole entry): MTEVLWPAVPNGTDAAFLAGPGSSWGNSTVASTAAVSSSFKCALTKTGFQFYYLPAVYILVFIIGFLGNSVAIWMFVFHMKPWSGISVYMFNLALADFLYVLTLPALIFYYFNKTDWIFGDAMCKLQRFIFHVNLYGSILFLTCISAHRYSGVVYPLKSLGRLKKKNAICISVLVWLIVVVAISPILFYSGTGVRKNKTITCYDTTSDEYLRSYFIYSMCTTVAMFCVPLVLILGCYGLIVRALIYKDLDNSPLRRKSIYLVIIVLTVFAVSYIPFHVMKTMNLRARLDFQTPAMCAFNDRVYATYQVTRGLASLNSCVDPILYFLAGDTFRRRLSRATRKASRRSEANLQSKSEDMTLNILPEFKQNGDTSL
How it was run: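 Washed human platelets with endogenous P2Y1; calcium signalling read by FLIPR with reduced protein (~0.1% BSA); agonist 2-methylthio-ADP at 1 µM; IC50 given as mean ± SD.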

[5] = target: T1, P2Y purinoceptor 1; assay: Binding affinity to P2Y1 receptor in human platelets
[6] = tested on: Liver microsome; assay: Metabolic stability in human liver microsomes assessed as GSH adduct formation; assay type: ADME
How it was run: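 Human liver microsomes incubated with glutathione to detect reactive intermediates; GSH adduct (M+GSH) measured as percent.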

[7] = Aqueous solubility of the compound at pH 6.5; assay type: physicochemical; details: aqueous medium
How it was run: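 Aqueous solubility taken on crystalline material: free base at pH 6.5, mono-methanesulfonic acid salt at pH 3.9.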

Row | Structure (SMILES) | Stability [1] | Stability [2] | IC50 [3] | IC50 [4] | Ki [5] | Stability [6] | solubility [7]
1 | CC(C)(C)CN1CCC2(CC1)CN(c1ccccc1NC(=O)Nc1ccc(OC(F)(F)F)cc1)c1c(O)ccc(C(F)(F)F)c12 | 98% | 100% | 130 nM | 0.14 nM | – | – | –
2 | CC(C)(C)CN1CCC2(CC1)CN(c1ccccc1NC(=O)Nc1nc3ccc(Cl)cc3s1)c1c(O)ccc(Cl)c12 | 93% | 96% | 320 nM | 0.17 nM | – | – | –
3 | CC(C)(C)CN1CCC2(CC1)CN(c1ccccc1NC(=O)Nc1ccc(OC(F)(F)F)cc1)c1c(O)ccc(C#N)c12 | 51% | 59% | 1100 nM | 0.04 nM | – | – | –
4 | CC(C)(C)CN1CCC2(CC1)CN(c1ccccc1NC(=O)Nc1ccc(OC(F)(F)F)cc1)c1c(O)cccc12 | 87% | 80% | 1600 nM | 0.23 nM | 4 nM | Unstable | 30 µg/mL (≈ 52.8 µM)
5 | CC(C)(C)CN1CCC2(CC1)CN(c1ccccc1NC(=O)Nc1ccc(OC(F)(F)F)cc1)c1cccc(O)c12 | – | – | – | > 150 nM | – | – | –
6 | CC(C)(C)CN1CCC2(CC1)CN(c1ccccc1NC(=O)Nc1ccc(C(F)(F)F)cc1)c1c(O)ccc(Cl)c12 | 93% | 93% | 400 nM | 0.08 nM | – | – | –
7 | CC(C)(C)CN1CCC2(CC1)CN(c1ccccc1NC(=O)Nc1csc(Cl)n1)c1c(O)ccc(Cl)c12 | 66% | 87% | 170 nM | 0.03 nM | – | – | –
8 | CC(C)(C)CN1CCC2(CC1)CN(c1ccccc1NC(=O)Nc1ccc(OC(F)(F)F)cc1)c1c(O)ccc(Cl)c12 | 88% | 79% | 450 nM | 0.04 nM | – | – | –
9 | CC(C)(C)CN1CCC2(CC1)CN(c1ccccc1NC(=O)Nc1ccc(OC(F)(F)F)cc1)c1c(O)ccc(F)c12 | 70% | 78% | 920 nM | 0.37 nM | – | – | –
